# Test results: ChEMBL document CHEMBL1157589, “Antifungal 3,5-disubstituted furanones: From 5-acyloxymethyl to 5-alkylidene derivatives” (Bioorg Med Chem, 2010)
# Calls of active or inactive are those of the source. The rule behind the calls is not given here.
# Tests used:
# Lichtheimia corymbifera [1] = assay: Antifungal activity against Absidia corymbifera 272 after 48 hrs by microdilution method; format: functional; conditions: for MIC80: Lichtheimia corymbifera, 272, 48 h
# In short: (§1)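 Filamentous strains held on Sabouraud dextrose agar. NCCLS M27-A broth microdilution in RPMI 1640 with L-glutamine and 0.165 M MOPS, pH 7.0. DMSO diluent ≤2% final; twofold dilutions 500–0.48. Inoculum 5 × 10³ ± 0.2 cfu mL⁻¹ final.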
# Candida parapsilosis [2] = assay: Antifungal activity against Candida parapsilosis ATCC 22019 after 24 hrs by microdilution method; format: functional; conditions: for MIC80: Lodderomyces parapsilosis, ATCC 22019, 24 h
# In short: (§2)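 Yeasts held on Sabouraud dextrose agar. MIC by NCCLS M27-A broth microdilution in RPMI 1640 with L-glutamine, buffered with 0.165 M MOPS to pH 7.0. Compounds in DMSO (≤2% final), twofold dilutions 500–0.48. Final inoculum 5 × 10³ ± 0.2 cfu mL⁻¹. Incubated at 35 °C; absorbance at 540 nm read at 24 and 48 h. MIC is 80% growth inhibition versus control; run twice in duplicate.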
# [3] = test system: Trichophyton mentagrophytes; assay: Antifungal activity against Trichophyton mentagrophytes 445 after 72 hrs by microdilution method; format: functional; conditions: for MIC80: Trichophyton mentagrophytes, 445, 72 h
# In short: (§3)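 Dermatophyte held on Sabouraud dextrose agar. M27-A microdilution in MOPS-buffered (0.165 M, pH 7.0) RPMI 1640 with L-glutamine. DMSO ≤2% final; twofold dilutions 500–0.48. Inoculum 5 × 10³ ± 0.2 cfu mL⁻¹ final. Incubated at 35 °C; MIC read visually at 72 and 120 h as 80% inhibition of control growth; determined twice in duplicate.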
# Trichosporon beigelii [4] = assay: Antifungal activity against Trichosporon beigelii 1188 after 48 hrs by microdilution method; format: functional; conditions: for MIC80: Trichosporon beigelii, 1188, 48 h; in short: as §2
# Nakaseomyces glabratus [5] = assay: Antifungal activity against Candida glabrata 20/I after 24 hrs by microdilution method; format: functional; in short: as §2
# Lichtheimia corymbifera [6] = assay: Antifungal activity against Absidia corymbifera 272 after 24 hrs by microdilution method; format: functional; conditions: for MIC80: Lichtheimia corymbifera, 272, 24 h; in short: as §1
# Nakaseomyces glabratus [7] = assay: Antifungal activity against Candida glabrata 20/I after 48 hrs by microdilution method; format: functional; in short: as §2
# Candida albicans [8] = assay: Antifungal activity against Candida albicans ATCC 44859 after 24 hrs by microdilution method; format: functional; conditions: for MIC80: ATCC 44859, 24 h; in short: as §2
# Pichia kudriavzevii [9] = assay: Antifungal activity against Candida krusei ATCC 6258 after 48 hrs by microdilution method; format: functional; conditions: for MIC80: ATCC 6258, 48 h; in short: as §2
# Candida parapsilosis [10] = assay: Antifungal activity against Candida parapsilosis ATCC 22019 after 48 hrs by microdilution method; format: functional; conditions: for MIC80: Lodderomyces parapsilosis, ATCC 22019, 48 h; in short: as §2
# Pichia kudriavzevii [11] = assay: Antifungal activity against Candida krusei E28 after 24 hrs by microdilution method; format: functional; conditions: for MIC80: E28, 24 h; in short: as §2
# Candida albicans [12] = assay: Antifungal activity against Candida albicans ATCC 90028 after 48 hrs by microdilution method; format: functional; conditions: for MIC80: ATCC 90028, 48 h; in short: as §2
# Aspergillus fumigatus [13] = assay: Antifungal activity against Aspergillus fumigatus 231 after 48 hrs by microdilution method; format: functional; conditions: for MIC80: Aspergillus fumigatus, 231, 48 h; in short: as §1
# Pichia kudriavzevii [14] = assay: Antifungal activity against Candida krusei E28 after 48 hrs by microdilution method; format: functional; conditions: for MIC80: E28, 48 h; in short: as §2
# Trichosporon beigelii [15] = assay: Antifungal activity against Trichosporon beigelii 1188 after 24 hrs by microdilution method; format: functional; conditions: for MIC80: Trichosporon beigelii, 1188, 24 h; in short: as §2
# Candida albicans [16] = assay: Antifungal activity against Candida albicans ATCC 44859 after 48 hrs by microdilution method; format: functional; conditions: for MIC80: ATCC 44859, 48 h; in short: as §2
# Candida tropicalis [17] = assay: Antifungal activity against Candida tropicalis 156 after 48 hrs by microdilution method; format: functional; conditions: for MIC80: Candida tropicalis, 156, 48 h; in short: as §2
# Candida albicans [18] = assay: Antifungal activity against Candida albicans ATCC 90028 after 24 hrs by microdilution method; format: functional; conditions: for MIC80: ATCC 90028, 24 h; in short: as §2
# Clavispora lusitaniae [19] = assay: Antifungal activity against Candida lusitaniae 2446/I after 48 hrs by microdilution method; format: functional; in short: as §2
# Aspergillus fumigatus [20] = assay: Antifungal activity against Aspergillus fumigatus 231 after 24 hrs by microdilution method; format: functional; conditions: for MIC80: Aspergillus fumigatus, 231, 24 h; in short: as §1
# Pichia kudriavzevii [21] = assay: Antifungal activity against Candida krusei ATCC 6258 after 24 hrs by microdilution method; format: functional; conditions: for MIC80: ATCC 6258, 24 h; in short: as §2
# Clavispora lusitaniae [22] = assay: Antifungal activity against Candida lusitaniae 2446/I after 24 hrs by microdilution method; format: functional; in short: as §2
# Candida tropicalis [23] = assay: Antifungal activity against Candida tropicalis 156 after 24 hrs by microdilution method; format: functional; conditions: for MIC80: Candida tropicalis, 156, 24 h; in short: as §2
# [24] = test system: Trichophyton mentagrophytes; assay: Antifungal activity against Trichophyton mentagrophytes 445 after 120 hrs by microdilution method; format: functional; conditions: for MIC80: Trichophyton mentagrophytes, 445, 120 h; in short: as §3
# HL-60 = assay: Cytostatic activity against human HL60 cells after 72 hrs by XTT assay; format: functional, cell-based; conditions: Homo sapiens, HL-60, 72 h; read-out: IC50
# In short: (§4)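 Leukemia cells (L1210 ATCC CCL 219, CCRF-CEM ATCC CCL 119, HL-60 ATCC CCL 240) grown in 24-well plates in RPMI 1640 with fetal calf serum. Growth assessed 72 h after drug addition. Viability measured by XTT spectrophotometric assay; potency given as IC50.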
# HeLa S3 = assay: Cytostatic activity against human HeLaS3 cells after 48 hrs by XTT assay; conditions: Homo sapiens, HeLa S3, 48 h; read-out: IC50
# CCRF-CEM = assay: Cytostatic activity against human CCRF-CEM cells after 72 hrs by XTT assay; format: functional, cell-based; conditions: Homo sapiens, CCRF-CEM, 72 h; read-out: IC50; in short: as §4
structure (smiles),measurement,setting,value
OC(Cn1cncn1)(Cn1cncn1)c1ccc(F)cc1F [FLUCONAZOLE],MIC80,Lichtheimia corymbifera [1],> 50 µM
same,MIC80,Candida parapsilosis [2],6.5 µM
same,MIC80,[3],17 µM
same,MIC80,Trichosporon beigelii [4],9 µM
same,MIC80,Nakaseomyces glabratus [5],22 µM
same,MIC80,Lichtheimia corymbifera [6],> 50 µM
same,MIC80,Nakaseomyces glabratus [7],> 50 µM
same,MIC80,Candida albicans [8],1 µM
same,MIC80,Pichia kudriavzevii [9],> 50 µM
same,MIC80,Candida parapsilosis [10],13 µM
same,MIC80,Pichia kudriavzevii [11],> 50 µM
same,MIC80,Candida albicans [12],3.3 µM
same,MIC80,Aspergillus fumigatus [13],> 50 µM
same,MIC80,Pichia kudriavzevii [14],> 50 µM
same,MIC80,Trichosporon beigelii [15],4 µM
same,MIC80,Candida albicans [16],2 µM
same,MIC80,Candida tropicalis [17],5 µM
same,MIC80,Candida albicans [18],0.8 µM
same,MIC80,Clavispora lusitaniae [19],3.3 µM
same,MIC80,Aspergillus fumigatus [20],> 50 µM
same,MIC80,Pichia kudriavzevii [21],> 50 µM
same,MIC80,Clavispora lusitaniae [22],3.3 µM
same,MIC80,Candida tropicalis [23],3 µM
O=C1OC(COc2ccc(I)cc2)C=C1c1ccc(Br)cc1 (stereo not drawn),MIC80,Lichtheimia corymbifera [1],> 500 µM
same,MIC80,Candida parapsilosis [2],31.2 µM
same,MIC80,[3],1.95 µM
same,MIC80,Trichosporon beigelii [4],500 µM
same,MIC80,[24],3.9 µM
same,MIC80,Nakaseomyces glabratus [5],1.95 µM
same,MIC80,Lichtheimia corymbifera [6],> 500 µM
same,MIC80,Nakaseomyces glabratus [7],3.9 µM
same,MIC80,Candida albicans [8],0.48 µM
same,IC50,HL-60,7.22 µM
same,MIC80,Pichia kudriavzevii [9],> 500 µM
same,MIC80,Candida parapsilosis [10],> 500 µM
same,MIC80,Pichia kudriavzevii [11],31.2 µM
same,MIC80,Candida albicans [12],7.81 µM
same,IC50,HeLa S3,4 µM
same,MIC80,Aspergillus fumigatus [13],7.81 µM
same,MIC80,Pichia kudriavzevii [14],> 500 µM
same,MIC80,Trichosporon beigelii [15],7.81 µM
same,MIC80,Candida albicans [16],1.95 µM
same,MIC80,Candida tropicalis [17],31.2 µM
same,MIC80,Candida albicans [18],3.9 µM
same,MIC80,Clavispora lusitaniae [19],31.2 µM
same,MIC80,Aspergillus fumigatus [20],3.9 µM
same,MIC80,Pichia kudriavzevii [21],31.2 µM
same,IC50,CCRF-CEM,1.19 µM
same,MIC80,Clavispora lusitaniae [22],7.81 µM
same,MIC80,Candida tropicalis [23],15.6 µM
O=C1CCC=C1c1ccc(Cl)c(Cl)c1,Activity,Lichtheimia corymbifera [1],inactive
same,Activity,Candida parapsilosis [2],inactive
same,Activity,[3],inactive
same,Activity,Trichosporon beigelii [4],inactive
same,Activity,[24],inactive
same,Activity,Lichtheimia corymbifera [6],inactive
same,Activity,Candida albicans [8],inactive
same,Activity,Pichia kudriavzevii [9],inactive
same,Activity,Candida parapsilosis [10],inactive
same,Activity,Pichia kudriavzevii [11],inactive
same,Activity,Candida albicans [12],inactive
same,Activity,Aspergillus fumigatus [13],inactive
same,Activity,Pichia kudriavzevii [14],inactive
same,Activity,Trichosporon beigelii [15],inactive
same,Activity,Candida albicans [16],inactive
same,Activity,Candida tropicalis [17],inactive
same,Activity,Candida albicans [18],inactive
same,Activity,Clavispora lusitaniae [19],inactive
same,Activity,Aspergillus fumigatus [20],inactive
same,Activity,Pichia kudriavzevii [21],inactive
same,Activity,Clavispora lusitaniae [22],inactive
same,Activity,Candida tropicalis [23],inactive
COc1ccc(OCC2C=C(c3ccc(Br)cc3)C(=O)O2)cc1 (stereo not drawn),MIC80,Lichtheimia corymbifera [1],62.5 µM
same,MIC80,Candida parapsilosis [2],7.81 µM
same,MIC80,[3],1.95 µM
same,MIC80,Trichosporon beigelii [4],15.6 µM
same,MIC80,[24],1.95 µM
same,MIC80,Nakaseomyces glabratus [5],0.97 µM
same,MIC80,Lichtheimia corymbifera [6],31.2 µM
same,MIC80,Nakaseomyces glabratus [7],1.95 µM
same,MIC80,Candida albicans [8],0.97 µM
same,MIC80,Pichia kudriavzevii [9],15.6 µM
same,MIC80,Candida parapsilosis [10],15.6 µM
same,MIC80,Pichia kudriavzevii [11],7.81 µM
same,MIC80,Candida albicans [12],7.81 µM
same,MIC80,Aspergillus fumigatus [13],7.81 µM
same,MIC80,Pichia kudriavzevii [14],15.6 µM
same,MIC80,Trichosporon beigelii [15],7.81 µM
same,MIC80,Candida albicans [16],1.95 µM
same,MIC80,Candida tropicalis [17],7.81 µM
same,MIC80,Candida albicans [18],1.95 µM
same,MIC80,Clavispora lusitaniae [19],7.81 µM
same,MIC80,Aspergillus fumigatus [20],3.9 µM
same,MIC80,Pichia kudriavzevii [21],7.81 µM
same,MIC80,Clavispora lusitaniae [22],3.9 µM
same,MIC80,Candida tropicalis [23],7.81 µM
O=C1OC(COc2ccccc2)C=C1c1ccc(Br)cc1 (stereo not drawn),MIC80,Lichtheimia corymbifera [1],500 µM
same,MIC80,Candida parapsilosis [2],7.81 µM
same,MIC80,[3],1.95 µM
same,MIC80,Trichosporon beigelii [4],31.2 µM
same,MIC80,[24],3.9 µM
same,MIC80,Nakaseomyces glabratus [5],1.95 µM
same,MIC80,Lichtheimia corymbifera [6],125 µM
same,MIC80,Nakaseomyces glabratus [7],1.95 µM
same,MIC80,Candida albicans [8],0.97 µM
same,IC50,HL-60,4.37 µM
same,MIC80,Pichia kudriavzevii [9],31.2 µM
same,MIC80,Candida parapsilosis [10],31.2 µM
same,MIC80,Pichia kudriavzevii [11],15.6 µM
same,MIC80,Candida albicans [12],7.81 µM
same,IC50,HeLa S3,4.67 µM
same,MIC80,Aspergillus fumigatus [13],15.6 µM
same,MIC80,Pichia kudriavzevii [14],31.2 µM
same,MIC80,Trichosporon beigelii [15],7.81 µM
same,MIC80,Candida albicans [16],1.95 µM
same,MIC80,Candida tropicalis [17],15.6 µM
same,MIC80,Candida albicans [18],1.95 µM
same,MIC80,Clavispora lusitaniae [19],7.81 µM
same,MIC80,Aspergillus fumigatus [20],1.95 µM
same,MIC80,Pichia kudriavzevii [21],7.81 µM
same,IC50,CCRF-CEM,1.09 µM
same,MIC80,Clavispora lusitaniae [22],3.9 µM
same,MIC80,Candida tropicalis [23],7.81 µM
